# From ChEMBL document CHEMBL4229498 (Bioorg Med Chem, 2018)
# pEC50, pKi: −log10 of the molar value.
# System: not listed separately
# Assay: Cmax in C57BL6 mouse plasma at […], po administered in cassette format
# Assay type: ADME, organism-based
# Set-up: dose 2.5 mg/kg, route oral
# Conditions: not given
row,Compound,Cmax [ng/mL]
1,O=C(Nc1ccc(OC(F)F)nc1)N1CCN(c2ncnc3c2nc(-c2ccccc2Cl)n3-c2ccc(Cl)cc2)CC1,500

# System: not listed separately
# Assay: Tmax in C57BL6 mouse plasma at […], po administered in cassette format
# Assay type: ADME, organism-based
# Conditions: not given
row,Compound,Tmax [h]
1,O=C(Nc1ccc(OC(F)F)nc1)N1CCN(c2ncnc3c2nc(-c2ccccc2Cl)n3-c2ccc(Cl)cc2)CC1,4

# Target: Cannabinoid receptor 2 (Homo sapiens, UniProt P34972)
# Assay: Displacement of [3H]-CP55940 from human CB2 receptor expressed in CHO cell membranes after 1 hr by liquid scintillation spectrometry
# Conditions: not given
# Cannabinoid receptor 2, sequence (P34972 whole entry): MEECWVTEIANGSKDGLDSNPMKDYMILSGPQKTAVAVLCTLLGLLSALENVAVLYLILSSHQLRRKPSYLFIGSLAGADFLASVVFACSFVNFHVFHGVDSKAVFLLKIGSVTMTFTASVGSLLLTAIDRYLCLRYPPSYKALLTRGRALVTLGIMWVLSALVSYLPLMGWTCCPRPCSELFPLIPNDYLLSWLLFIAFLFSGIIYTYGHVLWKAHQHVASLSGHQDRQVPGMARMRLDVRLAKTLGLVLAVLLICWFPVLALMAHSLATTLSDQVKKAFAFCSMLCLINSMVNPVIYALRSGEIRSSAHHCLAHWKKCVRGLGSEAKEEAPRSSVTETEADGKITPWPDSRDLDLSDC
row,Compound,pKi
1,O=C(CC1CCCC1)N1CCN(c2ncnc3c2nc(-c2ccccc2Cl)n3-c2ccc(Cl)cc2)CC1,< 5.00
2,O=S(=O)(CCC(F)(F)F)N1CCN(c2ncnc3c2nc(-c2ccccc2Cl)n3-c2ccc(Cl)cc2)CC1,6.30
3,O=C(CC1CCOC1)N1CCN(c2ncnc3c2nc(-c2ccccc2Cl)n3-c2ccc(Cl)cc2)CC1 (stereo not given),5.52
4,O=S(=O)(CC1CCOCC1)N1CCN(c2ncnc3c2nc(-c2ccccc2Cl)n3-c2ccc(Cl)cc2)CC1,5.52
5,O=C(Nc1ccc(OC(F)F)nc1)N1CCN(c2ncnc3c2nc(-c2ccccc2Cl)n3-c2ccc(Cl)cc2)CC1,< 5.00
6,O=S(=O)(CC1CCCCC1)N1CCN(c2ncnc3c2nc(-c2ccccc2Cl)n3-c2ccc(Cl)cc2)CC1,7.04
7,O=C(OCC1CCC1)N1CCN(c2ncnc3c2nc(-c2ccccc2Cl)n3-c2ccc(Cl)cc2)CC1,5.34
8,CC(C)CS(=O)(=O)N1CCN(c2ncnc3c2nc(-c2ccccc2Cl)n3-c2ccc(Cl)cc2)CC1,5.55
9,CS(=O)(=O)N1CCN(c2ncnc3c2nc(-c2ccccc2Cl)n3-c2ccc(Cl)cc2)CC1,5.77
10,O=C(N1CCN(c2ncnc3c2nc(-c2ccccc2Cl)n3-c2ccc(Cl)cc2)CC1)C(F)(F)F,6.89
11,O=C(CN1CCCCC1)N1CCN(c2ncnc3c2nc(-c2ccccc2Cl)n3-c2ccc(Cl)cc2)CC1,5.30
12,O=C(OC1CCC1)N1CCN(c2ncnc3c2nc(-c2ccccc2Cl)n3-c2ccc(Cl)cc2)CC1,5.47
13,CC(C)(C)CC(=O)N1CCN(c2ncnc3c2nc(-c2ccccc2Cl)n3-c2ccc(Cl)cc2)CC1,5.30
14,CCOCC(=O)N1CCN(c2ncnc3c2nc(-c2ccccc2Cl)n3-c2ccc(Cl)cc2)CC1,< 5.00
15,CC(C(=O)N1CCN(c2ncnc3c2nc(-c2ccccc2Cl)n3-c2ccc(Cl)cc2)CC1)c1ccccc1 (stereo not given),6.25
16,CC(C)(C)OC(=O)N1CCN(c2ncnc3c2nc(-c2ccccc2Cl)n3-c2ccc(Cl)cc2)CC1,5.47
17,O=C(C1CCSCC1)N1CCN(c2ncnc3c2nc(-c2ccccc2Cl)n3-c2ccc(Cl)cc2)CC1,6.28

# Target: T1, Cannabinoid receptor 1 (Homo sapiens, UniProt P21554)
# Assay: Displacement of [3H]-CP55940 from human CB1 receptor expressed in CHO cell membranes after 1 hr by liquid scintillation spectrometry
# Conditions: not given
# T1 sequence (P21554 whole entry): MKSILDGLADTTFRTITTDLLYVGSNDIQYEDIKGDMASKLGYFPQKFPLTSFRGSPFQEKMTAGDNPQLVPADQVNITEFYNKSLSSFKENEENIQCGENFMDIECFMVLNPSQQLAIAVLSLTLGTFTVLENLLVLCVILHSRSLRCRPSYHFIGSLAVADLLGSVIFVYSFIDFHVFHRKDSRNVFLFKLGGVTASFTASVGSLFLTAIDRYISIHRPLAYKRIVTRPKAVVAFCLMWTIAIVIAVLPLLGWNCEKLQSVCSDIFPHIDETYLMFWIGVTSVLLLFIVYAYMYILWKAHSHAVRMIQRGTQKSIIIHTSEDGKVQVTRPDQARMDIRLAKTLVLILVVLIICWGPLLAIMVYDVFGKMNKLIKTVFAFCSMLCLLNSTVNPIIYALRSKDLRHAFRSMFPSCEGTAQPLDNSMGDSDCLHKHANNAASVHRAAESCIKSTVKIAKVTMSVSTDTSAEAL
row,Compound,pKi
1,O=C(CC1CCCC1)N1CCN(c2ncnc3c2nc(-c2ccccc2Cl)n3-c2ccc(Cl)cc2)CC1,9.40
2,O=C(C1COc2ccccc2O1)N1CCN(c2ncnc3c2nc(-c2ccccc2Cl)n3-c2ccc(Cl)cc2)CC1 (stereo not given),8.30
3,O=S(=O)(CCC(F)(F)F)N1CCN(c2ncnc3c2nc(-c2ccccc2Cl)n3-c2ccc(Cl)cc2)CC1,8.92
4,O=C(CC1CCOC1)N1CCN(c2ncnc3c2nc(-c2ccccc2Cl)n3-c2ccc(Cl)cc2)CC1 (stereo not given),8.10
5,O=S(=O)(CC1CCOCC1)N1CCN(c2ncnc3c2nc(-c2ccccc2Cl)n3-c2ccc(Cl)cc2)CC1,8.52
6,CCS(=O)(=O)N1CCN(c2ncnc3c2nc(-c2ccccc2Cl)n3-c2ccc(Cl)cc2)CC1,8.52
7,O=S(=O)(CC1CCCCC1)N1CCN(c2ncnc3c2nc(-c2ccccc2Cl)n3-c2ccc(Cl)cc2)CC1,8.77
8,O=C(OCC1CCC1)N1CCN(c2ncnc3c2nc(-c2ccccc2Cl)n3-c2ccc(Cl)cc2)CC1,8.52
9,O=C(Nc1ccc(F)cc1F)N1CCN(c2ncnc3c2nc(-c2ccccc2Cl)n3-c2ccc(Cl)cc2)CC1,8.30
10,CS(=O)(=O)N1CCN(c2ncnc3c2nc(-c2ccccc2Cl)n3-c2ccc(Cl)cc2)CC1,7.62
11,O=S(=O)(C1CC1)N1CCN(c2ncnc3c2nc(-c2ccccc2Cl)n3-c2ccc(Cl)cc2)CC1,8.30
12,O=C(CN1CCCCC1)N1CCN(c2ncnc3c2nc(-c2ccccc2Cl)n3-c2ccc(Cl)cc2)CC1,7.68
13,O=C(OC1CCC1)N1CCN(c2ncnc3c2nc(-c2ccccc2Cl)n3-c2ccc(Cl)cc2)CC1,8.52
14,CC(C)(C)CC(=O)N1CCN(c2ncnc3c2nc(-c2ccccc2Cl)n3-c2ccc(Cl)cc2)CC1,8.70
15,CCCCC(=O)N1CCN(c2ncnc3c2nc(-c2ccccc2Cl)n3-c2ccc(Cl)cc2)CC1,8.22
16,CCOCC(=O)N1CCN(c2ncnc3c2nc(-c2ccccc2Cl)n3-c2ccc(Cl)cc2)CC1,7.96
17,CC(C(=O)N1CCN(c2ncnc3c2nc(-c2ccccc2Cl)n3-c2ccc(Cl)cc2)CC1)c1ccccc1 (stereo not given),8.52
18,CC(C)(C)OC(=O)N1CCN(c2ncnc3c2nc(-c2ccccc2Cl)n3-c2ccc(Cl)cc2)CC1,8.30
19,O=C(NS(=O)(=O)c1ccccc1F)N1CCN(c2ncnc3c2nc(-c2ccccc2Cl)n3-c2ccc(Cl)cc2)CC1,6.60
20,O=C(N1CCCC1)N1CCN(c2ncnc3c2nc(-c2ccccc2Cl)n3-c2ccc(Cl)cc2)CC1,7.89

# Target: T1, Cannabinoid receptor 1
# Assay: not given
# Conditions: HEK293
row,Compound,Ke [nM]
1,O=C(OCC1CCC1)N1CCN(c2ncnc3c2nc(-c2ccccc2Cl)n3-c2ccc(Cl)cc2)CC1,12

# System: not listed separately
# Assay: Ratio of drug level in brain to plasma in C57BL6 mouse at […], po administered in cassette format
# Assay type: ADME, organism-based
# Conditions: not given
row,Compound,BPR
1,O=C(Nc1ccc(OC(F)F)nc1)N1CCN(c2ncnc3c2nc(-c2ccccc2Cl)n3-c2ccc(Cl)cc2)CC1,0.18

# System: not listed separately
# Assay: Drug transport across apical to basolateral side in MDCK cells expressing MDR1 at 10 uM after 1 hr by mass spectrometer
# Assay type: ADME, cell-based, Canis lupus familiaris
# Conditions: dog
# Outline: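 MDCK-mdr1 cells (human MDR1-transfected) were grown 4 days to confluence on Transwell-type filters in DMEM/F12 with 10% FBS and antibiotics. Compound was added apically at 10 µM in HBSS with 25 mM D-glucose, HEPES-buffered to pH 7.4, and incubated 1 h at 37 °C. Apical and basal samples were collected, and results are given as % transported apical to basal.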
row,Compound,Drug transport [%]
1,CC(C)S(=O)(=O)N1CCN(c2ncnc3c2nc(-c2ccccc2Cl)n3-c2ccc(Cl)cc2)CC1,11
2,O=C(C1COc2ccccc2O1)N1CCN(c2ncnc3c2nc(-c2ccccc2Cl)n3-c2ccc(Cl)cc2)CC1 (stereo not given),0
3,O=C(Nc1ccc(F)c(F)c1)N1CCN(c2ncnc3c2nc(-c2ccccc2Cl)n3-c2ccc(Cl)cc2)CC1,0
4,O=S(=O)(CC1CCOCC1)N1CCN(c2ncnc3c2nc(-c2ccccc2Cl)n3-c2ccc(Cl)cc2)CC1,9
5,O=C(Nc1ccccn1)N1CCN(c2ncnc3c2nc(-c2ccccc2Cl)n3-c2ccc(Cl)cc2)CC1,1.2
6,O=C(Nc1ccc(OC(F)F)nc1)N1CCN(c2ncnc3c2nc(-c2ccccc2Cl)n3-c2ccc(Cl)cc2)CC1,1.1
7,O=C(NC1CCCC1)N1CCN(c2ncnc3c2nc(-c2ccccc2Cl)n3-c2ccc(Cl)cc2)CC1,3
8,O=C(Nc1ccc(F)cc1)N1CCN(c2ncnc3c2nc(-c2ccccc2Cl)n3-c2ccc(Cl)cc2)CC1,0
9,CCS(=O)(=O)N1CCN(c2ncnc3c2nc(-c2ccccc2Cl)n3-c2ccc(Cl)cc2)CC1,18
10,O=C(OCC1CCC1)N1CCN(c2ncnc3c2nc(-c2ccccc2Cl)n3-c2ccc(Cl)cc2)CC1,0
11,CC(C)CS(=O)(=O)N1CCN(c2ncnc3c2nc(-c2ccccc2Cl)n3-c2ccc(Cl)cc2)CC1,0
12,O=C(Nc1ccc(F)cc1F)N1CCN(c2ncnc3c2nc(-c2ccccc2Cl)n3-c2ccc(Cl)cc2)CC1,1.4
13,CS(=O)(=O)N1CCN(c2ncnc3c2nc(-c2ccccc2Cl)n3-c2ccc(Cl)cc2)CC1,14
14,O=S(=O)(C1CC1)N1CCN(c2ncnc3c2nc(-c2ccccc2Cl)n3-c2ccc(Cl)cc2)CC1,4
15,CCCS(=O)(=O)N1CCN(c2ncnc3c2nc(-c2ccccc2Cl)n3-c2ccc(Cl)cc2)CC1,6
16,O=C(CN1CCCCC1)N1CCN(c2ncnc3c2nc(-c2ccccc2Cl)n3-c2ccc(Cl)cc2)CC1,5
17,CCCCS(=O)(=O)N1CCN(c2ncnc3c2nc(-c2ccccc2Cl)n3-c2ccc(Cl)cc2)CC1,5
18,CCCCC(=O)N1CCN(c2ncnc3c2nc(-c2ccccc2Cl)n3-c2ccc(Cl)cc2)CC1,0
19,O=C(Nc1ccccc1)N1CCN(c2ncnc3c2nc(-c2ccccc2Cl)n3-c2ccc(Cl)cc2)CC1,1
20,O=C(Nc1ccccc1F)N1CCN(c2ncnc3c2nc(-c2ccccc2Cl)n3-c2ccc(Cl)cc2)CC1,5
21,N=C(Nc1ccc(F)cc1)N1CCN(c2ncnc3c2nc(-c2ccccc2Cl)n3-c2ccc(Cl)cc2)CC1,0.4
22,CC(C)(C)OC(=O)N1CCN(c2ncnc3c2nc(-c2ccccc2Cl)n3-c2ccc(Cl)cc2)CC1,3

# Target: T1, Cannabinoid receptor 1
# Assay: not given
# Assay type: functional, cell-based, HEK293
# Conditions: not given
row,Compound,pEC50
1,O=C(Nc1ccc(OC(F)F)nc1)N1CCN(c2ncnc3c2nc(-c2ccccc2Cl)n3-c2ccc(Cl)cc2)CC1,6.23

# System: not listed separately
# Assay: Half life in C57BL6 mouse at […], po administered in cassette format
# Assay type: ADME, organism-based
# Conditions: in vivo
row,Compound,half-life [h]
1,O=C(Nc1ccc(OC(F)F)nc1)N1CCN(c2ncnc3c2nc(-c2ccccc2Cl)n3-c2ccc(Cl)cc2)CC1,6.1
